# Measurements from ChEMBL document CHEMBL4689842, “EUbOPEN Chemogenomics Library wave 1” (2021).
# Several values for one entry are separate records, joined by “and”; a condition that tells them apart may be missing. Equal values may be shown once.
# System: U2OS
# Assay: Multiplex assay against U2OS
# Assay type: toxicity, cell-based
# Conditions: human
# Procedure, shortened: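 Live cells carried four stains from seeding: Hoechst33342, BioTracker Green Microtubule Cytoskeleton Dye, MitoTracker Red and Annexin V Alexa Fluor 680. They were imaged on a CQ1 microscope at 37°C and 5% CO2 after compound addition. Using CellPathfinder machine-learning gating, cells were split into Hoechst high-intensity objects or normal cells, normal cells into healthy, pyknosed or fragmented nuclei, and pyknosed cells into mitotic or apoptotic; tubulin, mitochondrial-mass and membrane-permeability phenotypes are per cents of healthy-nucleus cells.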
# [1] = 12 h, 1 µM, compound concentration 1 uM, replicate 1
# [2] = 12 h, 1 µM, compound concentration 1 uM, replicate 2
# [3] = 12 h, 10 µM, compound concentration 10 uM, replicate 1
# [4] = 12 h, 10 µM, compound concentration 10 uM, replicate 2
# [5] = 24 h, 1 µM, compound concentration 1 uM, replicate 1
# [6] = 24 h, 1 µM, compound concentration 1 uM, replicate 2
# [7] = 24 h, 10 µM, compound concentration 10 uM, replicate 1
# [8] = 24 h, 10 µM, compound concentration 10 uM, replicate 2
# [9] = 48 h, 1 µM, compound concentration 1 uM, replicate 1
# [10] = 48 h, 1 µM, compound concentration 1 uM, replicate 2
# [11] = 48 h, 10 µM, compound concentration 10 uM, replicate 1
# [12] = 48 h, 10 µM, compound concentration 10 uM, replicate 2
smiles,measurement,setting,value
Cn1cc(-c2[nH]c3cc(NC(=O)[C@H](N)C4CCCCC4)cc4c3c2C=NNC4=O)cn1,Population Apoptotic (%),[1],44%
same,Population Fragmented Nuclei (%),[1],11%
same,Population Healthy Nuclei (%),[1],76%
same,Population Hoechst High Intensity Objects (%),[1],3%
same,Population Membrane Permeable-Phenotype (%),[1],6%
same,Population Mitochondria Different-Phenotype (%),[1],4%
same,Population Mitotic Cells (%),[1],55%
same,Population Normal (%),[1],96%
same,Population Pyknosed Nuclei (%),[1],11%
same,Population Tubulin-Different-Phenotype (%),[1],16%
same,Total Cell Count,[1],123
same,Population Apoptotic (%),[2],33%
same,Population Fragmented Nuclei (%),[2],13%
same,Population Healthy Nuclei (%),[2],72%
same,Population Membrane Permeable-Phenotype (%),[2],4%
same,Population Mitochondria Different-Phenotype (%),[2],7%
same,Population Mitotic Cells (%),[2],66%
same,Population Pyknosed Nuclei (%),[2],13%
same,Population Tubulin-Different-Phenotype (%),[2],12%
same,Total Cell Count,[2],51
same,Population Apoptotic (%),[3],47%
same,Population Fragmented Nuclei (%),[3],14%
same,Population Healthy Nuclei (%),[3],60%
same,Population Hoechst High Intensity Objects (%),[3],6%
same,Population Membrane Permeable-Phenotype (%),[3],7%
same,Population Mitochondria Different-Phenotype (%),[3],34%
same,Population Mitotic Cells (%),[3],52%
same,Population Normal (%),[3],93%
same,Population Pyknosed Nuclei (%),[3],25%
same,Population Tubulin-Different-Phenotype (%),[3],28%
same,Total Cell Count,[3],247
same,Population Apoptotic (%),[4],69%
same,Population Fragmented Nuclei (%),[4],37%
same,Population Healthy Nuclei (%),[4],42%
same,Population Hoechst High Intensity Objects (%),[4],9%
same,Population Membrane Permeable-Phenotype (%),[4],21%
same,Population Mitochondria Different-Phenotype (%),[4],53%
same,Population Mitotic Cells (%),[4],30%
same,Population Normal (%),[4],90%
same,Population Pyknosed Nuclei (%),[4],19%
same,Population Tubulin-Different-Phenotype (%),[4],57%
same,Total Cell Count,[4],91
same,Population Apoptotic (%),[5],46%
same,Population Fragmented Nuclei (%),[5],9%
same,Population Healthy Nuclei (%),[5],80%
same,Population Membrane Permeable-Phenotype (%),[5],5%
same,Population Mitochondria Different-Phenotype (%),[5],3%
same,Population Mitotic Cells (%),[5],53%
same,Population Pyknosed Nuclei (%),[5],9%
same,Population Tubulin-Different-Phenotype (%),[5],14%
same,Total Cell Count,[5],121
same,Population Apoptotic (%),[6],43%
same,Population Fragmented Nuclei (%),[6],13%
same,Population Healthy Nuclei (%),[6],70%
same,Population Hoechst High Intensity Objects (%),[6],3%
same,Population Membrane Permeable-Phenotype (%),[6],9%
same,Population Mitochondria Different-Phenotype (%),[6],6%
same,Population Mitotic Cells (%),[6],56%
same,Population Normal (%),[6],96%
same,Population Pyknosed Nuclei (%),[6],15%
same,Population Tubulin-Different-Phenotype (%),[6],15%
same,Total Cell Count,[6],52
same,Population Apoptotic (%),[7],67%
same,Population Fragmented Nuclei (%),[7],17%
same,Population Healthy Nuclei (%),[7],43%
same,Population Hoechst High Intensity Objects (%),[7],8%
same,Population Membrane Permeable-Phenotype (%),[7],10%
same,Population Mitochondria Different-Phenotype (%),[7],16%
same,Population Mitotic Cells (%),[7],32%
same,Population Normal (%),[7],91%
same,Population Pyknosed Nuclei (%),[7],39%
same,Population Tubulin-Different-Phenotype (%),[7],19%
same,Total Cell Count,[7],293
same,Population Apoptotic (%),[8],86%
same,Population Fragmented Nuclei (%),[8],34%
same,Population Healthy Nuclei (%),[8],29%
same,Population Hoechst High Intensity Objects (%),[8],16%
same,Population Membrane Permeable-Phenotype (%),[8],44%
same,Population Mitochondria Different-Phenotype (%),[8],61%
same,Population Mitotic Cells (%),[8],13%
same,Population Normal (%),[8],83%
same,Population Pyknosed Nuclei (%),[8],36%
same,Population Tubulin-Different-Phenotype (%),[8],55%
same,Total Cell Count,[8],106
same,Population Apoptotic (%),[9],45%
same,Population Fragmented Nuclei (%),[9],7%
same,Population Healthy Nuclei (%),[9],81%
same,Population Hoechst High Intensity Objects (%),[9],3%
same,Population Membrane Permeable-Phenotype (%),[9],2%
same,Population Mitochondria Different-Phenotype (%),[9],3%
same,Population Mitotic Cells (%),[9],54%
same,Population Normal (%),[9],96%
same,Population Pyknosed Nuclei (%),[9],10%
same,Population Tubulin-Different-Phenotype (%),[9],17%
same,Total Cell Count,[9],124
same,Population Apoptotic (%),[10],42%
same,Population Fragmented Nuclei (%),[10],15%
same,Population Healthy Nuclei (%),[10],55%
same,Population Hoechst High Intensity Objects (%),[10],5%
same,Population Membrane Permeable-Phenotype (%),[10],16%
same,Population Mitochondria Different-Phenotype (%),[10],18%
same,Population Mitotic Cells (%),[10],57%
same,Population Normal (%),[10],94%
same,Population Pyknosed Nuclei (%),[10],28%
same,Population Tubulin-Different-Phenotype (%),[10],24%
same,Total Cell Count,[10],56
same,Population Apoptotic (%),[11],83%
same,Population Fragmented Nuclei (%),[11],20%
same,Population Healthy Nuclei (%),[11],31%
same,Population Hoechst High Intensity Objects (%),[11],13%
same,Population Membrane Permeable-Phenotype (%),[11],13%
same,Population Mitochondria Different-Phenotype (%),[11],20%
same,Population Mitotic Cells (%),[11],16%
same,Population Normal (%),[11],86%
same,Population Pyknosed Nuclei (%),[11],48%
same,Population Tubulin-Different-Phenotype (%),[11],21%
same,Total Cell Count,[11],395
same,Population Apoptotic (%),[12],100%
same,Population Fragmented Nuclei (%),[12],40%
same,Population Hoechst High Intensity Objects (%),[12],20%
same,Population Membrane Permeable-Phenotype (%),[12],66%
same,Population Mitochondria Different-Phenotype (%),[12],61%
same,Population Mitotic Cells (%),[12],0%
same,Population Normal (%),[12],79%
same,Population Pyknosed Nuclei (%),[12],28%
same,Population Tubulin-Different-Phenotype (%),[12],77%
same,Total Cell Count,[12],103
Cn1c(-c2csc(C3CCN(CC4=NC5N=CC=CC5N4)CC3)n2)nc2ccccc21 (stereo not drawn) [BAY-070],Population Fragmented Nuclei (%),[3],2% and 3%
same,Population Healthy Nuclei (%),[3],90%
same,Population Hoechst High Intensity Objects (%),[3],5% and 3%
same,Population Membrane Permeable-Phenotype (%),[3],6%
same,Population Mitochondria Different-Phenotype (%),[3],10%
same,Population Mitotic Cells (%),[3],91% and 70%
same,Population Normal (%),[3],94% and 96%
same,Population Pyknosed Nuclei (%),[3],6% and 11%
same,Population Tubulin-Different-Phenotype (%),[3],22% and 8%
same,Total Cell Count,[3],183 and 214
same,Population Fragmented Nuclei (%),[4],13% and 7%
same,Population Healthy Nuclei (%),[4],84% and 89%
same,Population Hoechst High Intensity Objects (%),[4],12% and 13%
same,Population Membrane Permeable-Phenotype (%),[4],19% and 8%
same,Population Mitochondria Different-Phenotype (%),[4],21% and 25%
same,Population Mitotic Cells (%),[4],100% and 66%
same,Population Normal (%),[4],87% and 86%
same,Population Pyknosed Nuclei (%),[4],2%
same,Population Tubulin-Different-Phenotype (%),[4],19% and 34%
same,Total Cell Count,[4],96 and 145
same,Population Apoptotic (%),[7],50% and 40%
same,Population Fragmented Nuclei (%),[7],5% and 3%
same,Population Healthy Nuclei (%),[7],88% and 92%
same,Population Hoechst High Intensity Objects (%),[7],3% and 2%
same,Population Membrane Permeable-Phenotype (%),[7],10%
same,Population Mitochondria Different-Phenotype (%),[7],17% and 14%
same,Population Mitotic Cells (%),[7],50% and 60%
same,Population Normal (%),[7],96% and 97%
same,Population Pyknosed Nuclei (%),[7],6% and 3%
same,Population Tubulin-Different-Phenotype (%),[7],15% and 30%
same,Total Cell Count,[7],265 and 259
same,Population Apoptotic (%),[8],20% and 33%
same,Population Fragmented Nuclei (%),[8],7% and 6%
same,Population Healthy Nuclei (%),[8],87% and 84%
same,Population Hoechst High Intensity Objects (%),[8],12%
same,Population Mitochondria Different-Phenotype (%),[8],25% and 27%
same,Population Mitotic Cells (%),[8],80% and 66%
same,Population Normal (%),[8],87%
same,Population Pyknosed Nuclei (%),[8],5% and 8%
same,Population Tubulin-Different-Phenotype (%),[8],19% and 39%
same,Total Cell Count,[8],108 and 180
